According to ChEMBL document CHEMBL3734686, “Synthesis, Photophysical Properties, and Biological Evaluation of trans-Bisthioglycosylated Tetrakis(fluorophenyl)chlorin for Photodynamic Therapy” (J Med Chem, 2015):

Key:
[1] = Induction of reactive oxygen generation assessed as quantum yield of singlet oxygen generation in O2 saturated D2O containing 0.1% DMSO by spectrometry; type: physicochemical
Summary of the method: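 Photosensitizer in D2O with 0.1% DMSO, absorbance set to 0.4 at its excitation wavelength, oxygen-purged 1 min; singlet-oxygen luminescence recorded with NIR photomultiplier cooled to 193 K; TPPS as reference.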

[2] = Induction of reactive oxygen generation assessed as quantum yield of hydrogen peroxide generation in O2 saturated PBS containing 1% DMSO under photoirradiation by spectrometry relative to control hematoporphyrin; type: physicochemical; details: buffer
Summary of the method: (§1)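 Photosensitizer (1.00 µM) with HPF (2.00 µM) in PBS containing 1% DMSO, oxygenated 1 min, irradiated with 100-W halogen lamp through λ>500 nm cutoff filter at 37°C; hematoporphyrin as reference.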

[3] = Induction of reactive oxygen generation assessed as quantum yield of hydroxyl radical generation in O2 saturated PBS containing 1% DMSO under photoirradiation by spectrometry relative to control hematoporphyrin; type: physicochemical; details: buffer; summary of the method: as §1
HeLa [4] = experiment: Dark cytotoxicity against human HeLa cells at 0.5 uM assessed as cell survival preincubated for 24 hrs measured by WST-8 assay in absence of photoirradiation; type: cell-based
Summary of the method: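 HeLa cells were seeded at 5 × 10^3 per well in DMEM with 10% FCS and grown for 24 h at 37°C. They were then exposed for 24 h to 0.5 µM photosensitizer (1% DMSO final), washed, and not irradiated. Viability was read 24 h later by WST-8 absorbance at 450 nm and expressed as percent of untreated wells.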

HeLa [5] = experiment: Photocytotoxicity against human HeLa cells assessed as cell survival preincubated for 24 hrs followed by irradiation at 16 J/cm2 measured at 24 hrs by WST-8 assay; type: functional, cell-based; details: light or radiation study
Summary of the method: (§2)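 Cells (5 × 10^3/well) in DMEM with 10% FCS, 24 h at 37°C, 5% CO2; photosensitizer 1–50000 nM (1% DMSO final) for 24 h, washed, fresh medium. Irradiated with 100-W halogen lamp through λ>500 nm or λ>600 nm cutoff filter to 16 J·cm−2; WST-8 absorbance at 450 nm 24 h later, survival normalized to no-drug wells.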

HeLa [6] = experiment: Drug uptake in human HeLa cells at 0.1 uM after 24 hrs by spectrophotometrical analysis; type: ADME, cell-based
Summary of the method: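 HeLa cells (2.5 × 10^6/well) in DMEM with 10% FCS, preincubated 24 h at 37°C; photosensitizer added to 0.1 µM final (1% DMSO) for 24 h, two wells each. Cells washed twice with PBS, lysed in DMSO, Soret-band absorbance read against DMSO calibration; mean of three replicate experiments.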

[7] = Ratio of drug level in tumor to skin in iv dosed BDXI rat implanted with rat LSBD1 cells after 24 hrs; type: ADME, organism-based; details: in vivo
[8] = Photocytotoxicity against mouse B16-F1 cells assessed as cell survival preincubated for 24 hrs followed by irradiation at 16 J/cm2 measured at 24 hrs by WST-8 assay; type: functional, cell-based; details: B16-F1, light or radiation study; summary of the method: as §2
[9] = Photocytotoxicity against human U87 cells assessed as cell survival preincubated for 24 hrs followed by irradiation at 16 J/cm2 measured at 24 hrs by WST-8 assay; type: functional, cell-based, U-87MG ATCC; details: U-87 MG, light or radiation study; summary of the method: as §2
[10] = Photocytotoxicity against rat RGK1 cells assessed as cell survival preincubated for 24 hrs followed by irradiation at 16 J/cm2 measured at 24 hrs by WST-8 assay; type: functional, cell-based; details: RGK1, light or radiation study; summary of the method: as §2
T98G = experiment: Photocytotoxicity against human T98G cells assessed as cell survival preincubated for 24 hrs followed by irradiation at 16 J/cm2 measured at 24 hrs by WST-8 assay; type: functional, cell-based; details: light or radiation study; summary of the method: as §2
U-251 = experiment: Photocytotoxicity against human U251 cells assessed as cell survival preincubated for 24 hrs followed by irradiation at 16 J/cm2 measured at 24 hrs by WST-8 assay; type: functional, cell-based; details: U-251, light or radiation study; summary of the method: as §2
4T1 = experiment: Photocytotoxicity against mouse 4T1 cells assessed as cell survival preincubated for 24 hrs followed by irradiation at 16 J/cm2 measured at 24 hrs by WST-8 assay; type: functional, cell-based; details: 4T1, light or radiation study; summary of the method: as §2

| SMILES | Activity [1] | Ratio [2] | Ratio [3] | Activity (HeLa [4]) | EC50 (HeLa [5]) | Drug uptake (HeLa [6]) | further results |
| --- | --- | --- | --- | --- | --- | --- | --- |
| O=S(=O)(O)c1ccc(-c2c3nc(c(-c4ccc(S(=O)(=O)O)cc4)c4ccc([nH]4)c(-c4ccc(S(=O)(=O)O)cc4)c4nc(c(-c5ccc(S(=O)(=O)O)cc5)c5ccc2[nH]5)C=C4)C=C3)cc1 | 0.72 |  |  |  |  |  |  |
| CC1=C(CCC(=O)O)c2cc3[nH]c(cc4nc(cc5[nH]c(cc1n2)c(C)c5C(C)O)C(C)=C4C(C)O)c(C)c3CCC(=O)O (stereo not drawn) [HEMATOPORPHYRIN] |  | 1 | 1 |  |  |  |  |
| CN1CC2C3=N/C(=C(/c4c(F)c(F)c(S[C@@H]5O[C@H](CO)[C@@H](O)[C@H](O)[C@H]5O)c(F)c4F)C4=N/C(=C(/c5c(F)c(F)c(S[C@@H]6O[C@H](CO)[C@@H](O)[C@H](O)[C@H]6O)c(F)c5F)c5ccc([nH]5)/C(c5c(F)c(F)c(S[C@@H]6O[C@H](CO)[C@@H](O)[C@H](O)[C@H]6O)c(F)c5F)=C5/C=CC(=N5)C3c3c(F)c(F)c(S[C@@H]5O[C@H](CO)[C@@H](O)[C@H](O)[C@H]5O)c(F)c3F)C=C4)C2C1 (stereo partly drawn) | 0.17 | 1.7 | 1.1 | Non-toxic | 50 nM | Active |  |
| Oc1cccc(-c2c3nc(c(-c4cccc(O)c4)c4ccc([nH]4)c(-c4cccc(O)c4)c4nc(c(-c5cccc(O)c5)c5ccc2[nH]5)CC4)C=C3)c1 [TEMOPORFIN] |  |  |  |  |  |  | Ratio [7]: 3 |
| OC[C@H]1O[C@@H](Sc2c(F)c(F)c(/C3=C4\C=CC(=N4)C(c4c(F)c(F)c(F)c(F)c4F)C4=N/C(=C(/c5c(F)c(F)c(S[C@@H]6O[C@H](CO)[C@@H](O)[C@H](O)[C@H]6O)c(F)c5F)c5ccc([nH]5)/C(c5c(F)c(F)c(F)c(F)c5F)=C5/C=CC3=N5)C=C4)c(F)c2F)[C@H](O)[C@@H](O)[C@@H]1O (stereo partly drawn) | 0.16 | 0.8 | 7.7 | Non-toxic | 10 nM | Active | EC50 [8]: 1 nM; EC50 [9]: 10 nM; EC50 [10]: 10 nM; EC50 (T98G): 10 nM; EC50 (U-251): 10 nM; EC50 (4T1): 10 nM |
| OC[C@H]1O[C@@H](Oc2ccc(/C3=C4\C=CC(=N4)C(c4ccc(O[C@@H]5O[C@H](CO)[C@@H](O)[C@H](O)[C@H]5O)cc4)C4=N/C(=C(/c5ccc(O[C@@H]6O[C@H](CO)[C@@H](O)[C@H](O)[C@H]6O)cc5)c5ccc([nH]5)/C(c5ccc(O[C@@H]6O[C@H](CO)[C@@H](O)[C@H](O)[C@H]6O)cc5)=C5/C=CC3=N5)C=C4)cc2)[C@H](O)[C@@H](O)[C@@H]1O (stereo partly drawn) |  |  |  |  | 5000 nM |  |  |
